In general, inhibition refers to the percentage by which the read-out fell short of the control. Broadly, the IC50 is the concentration that gives 50% inhibition.

SMILES strings stand for the structures. Calls of active or inactive are those of the source. No cut-off for these calls is given here.

Consider one compound from ChEMBL document CHEMBL4028856, “Discovery of Small Molecules Targeting the Synergy of Cardiac Transcription Factors GATA4 and NKX2-5” (J Med Chem, 2017).

Data set [1] addresses Transcription factor GATA-4 (Mus musculus) (UniProt Q08369). Kind of data set: Inhibition of mouse GATA4-driven transactivation of luciferase reporter construct containing BNP minimal promoter expressed in African green monkey COS-1 cells after 30 hrs by luminometer. The format is cell-based. An outline of the steps: (§1)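 COS-1 cells co-transfected with firefly luciferase driven by BNP minimal or −90 bp BNP promoter, Renilla pRL-TKd238, and pMT2-GATA4 or empty pMT2. Compounds added 6 h post-transfection in 0.1% DMSO, refreshed with medium at 24 h; lysis at 30 h; dual-luciferase, firefly/Renilla normalized to vehicle; triplicate wells.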

For data set [2], the target named is T1, GATA4/NKX2-5 (Mus musculus) (UniProt Q08369+P42582). Put plainly: Inhibition of mouse GATA4/FLAG-tagged NKX2-5 interaction expressed in African green monkey COS-1 cells at 100 uM by coimmunoprecipitation method. The data set is classed as cell-based. In outline:
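FLAG-NKX2-5 and GATA4 lysates from COS-1 cells incubated overnight at 4 °C with anti-FLAG agarose in Tris/NaCl/Triton lysis buffer with protease/phosphatase inhibitors; beads washed thrice, eluted by boiling, SDS-PAGE, immunoblotted for GATA4 and NKX2-5, ECL detection.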

The target of data set [3] is Glycogen synthase kinase-3 beta (Homo sapiens) (UniProt P49841). Put plainly: Inhibition of human GSK3-beta at 30 uM. In outline:
(§2)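 48-kinase profiling panel; compounds tested at 30 μM in duplicate.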

The species entered for data set [4] is Homo sapiens. Kind of data set: Inhibition of human PKA at 30 uM. In outline:
as §2

Data set [5] addresses T2, GATA4/NKX2-5 (Rattus norvegicus) (UniProt P46152+O35767). Kind of data set: Inhibition of GATA4/NKX2-5 interaction in neonatal rat ventricular cardiomyocytes assessed as decrease in basal mRNA level of ANP at 10 uM after 24 hrs by real-time PCR analysis. In outline: (§3)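 Neonatal rat ventricular myocytes (2–4-day-old Sprague-Dawley or Wistar), preplated, seeded on 6-well plates, moved to complete serum-free medium next day and cultured 24 h. Compounds (10–100 μM) added 1 h before 100 nM endothelin-1 or none; ANP and BNP mRNA quantified by RT-PCR at 24 h, normalized to 18S RNA, relative to vehicle; mean ± SD, n = 3–6.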
For orientation: Real-time PCR tracks product formation cycle by cycle.

Data set [6] addresses Homeobox protein Nkx-2.5 (Mus musculus) (UniProt P42582). Kind of data set: Inhibition of binding of mouse NKX2-5 to [32P]-double stranded oligonucleotide expressed in African green monkey COS-1 cells at 50 uM preincubated for 10 mins followed by [32P]-double stranded oligonucleotide addition measured after 20 mins by EMSA method. The data set is classed as cell-based. In outline: (§4)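 Nuclear extracts from COS-1 cells transfected with pMT2-GATA4 or pMT2-NKX2-5 (harvested 48 h) preincubated 10 min with 50 μM compound, then 20 min with 32P-labeled GATA4- or NKX2-5-site probe; native 5% PAGE, phosphorimager quantitation; antibody supershift controls; mean ± SD, n = 3–5.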
A general note: In EMSA bound probe runs differently from free probe, usually more slowly.

Data set [7] has as its target T2, GATA4/NKX2-5 (Rattus norvegicus). Kind of data set: Inhibition of GATA4/NKX2-5 interaction in neonatal rat ventricular cardiomyocytes assessed as decrease in endothelin-1 induced mRNA level of ANP at 10 uM preincubated for 1 hr followed by endothelin-1 addition measured after 23 hrs by real-time PCR analysis. An outline of the steps:
as §3

Data set [8] in a line: Drug metabolism in embryoid body differentiation medium assessed as formation of N-[4-(Ethylamino)phenyl]-5-methyl-3-phenylisoxazole-4-carboxamide at 3 to 5 uM measured after 10 days by HPLC/MS method. The data set is classed as physicochemical. The settings on record: 240 h. An outline of the steps: (§5)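 Mouse embryonic stem cells exposed 5 and 10 days to 3 or 5 μM, with DMSO and EB differentiation medium blanks. Medium extracted with chloroform; cells pelleted, saline-washed twice, sonicated in chloroform. UPLC-ESI(+)-QTOF/MS, BEH C18, 0.1% formic acid water/acetonitrile gradient 7–80% B over 5 min, 0.6 mL/min, 40 °C.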

For data set [9], the target named is Parathyroid hormone 2 receptor (Homo sapiens) (UniProt P49190). Kind of data set: Agonist activity at human PTH2 receptor expressed in Chem-1 cells assessed as induction of calcium flux at 12.5 uM by fluorescence assay. The data set is classed as functional, cell-based. In outline: (§6)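 GPCR profiling panel of cell-based functional assays covering 165 GPCRs; agonist mode tested at 12.5 μM and antagonist mode at 10 μM, in duplicate.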

Data set [10] addresses Cannabinoid receptor 2 (Homo sapiens) (UniProt P34972). Put plainly: Antagonist activity at human CB2 receptor expressed in rat hematopoietic Chem-4 cells assessed as inhibition of CP55940 induced calcium flux at 10 uM by fluorescence assay. The data set is classed as functional, cell-based. An outline of the steps: as §6
(In general: Calcium assays in cells follow changes in intracellular calcium, usually with a dye or a luminescent sensor.)

Data set [11] concerns the target Transcription factor GATA-4 (Mus musculus) (UniProt Q08369). Put plainly: Inhibition of mouse GATA4-driven transactivation of luciferase reporter construct containing BNP minimal promoter with tandem GATA-site on -90 bp expressed in African green monkey COS-1 cells after 30 hrs by luminometer. The data set is classed as cell-based. An outline of the steps: as §1

Data set [12] deals with T1, GATA4/NKX2-5 (Mus musculus). Put plainly: (§7) Inhibition of mouse GATA4/NKX2-5 transcriptional synergy expressed in African green monkey COS-1 cells measured after 30 hrs by dual luciferase reporter gene assay. The data set is classed as cell-based. An outline of the steps: (§8)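 COS-1 cells co-transfected (Fugene 6, DNA:reagent 1:3) with p3xNKE-luc, Renilla pRL-TKd238 control, and pMT2-GATA4, pMT2-NKX2-5, both, or empty pMT2; DNA balanced with pMT2. Compounds added 6 h post-transfection in 0.1% DMSO, medium renewed at 24 h, lysis at 30 h. Dual-luciferase read-out, firefly/Renilla normalized to vehicle; duplicate wells.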

Data set [13] has as its target GATA4/NKX2-5 (Mus musculus, UniProt P42582+Q08369). The data set is described as §7. The format is cell-based. In outline: as §8
In data set [14] the target is Epidermal growth factor receptor (Homo sapiens) (UniProt P00533). Put plainly: Inhibition of human EGFR at 30 uM. An outline of the steps: as §2
The target of data set [15] is Rho-associated protein kinase 1 (Homo sapiens) (UniProt Q13464). Put plainly: Inhibition of human ROCK1 at 30 uM. In outline:
as §2

Data set [16] concerns the target T2, GATA4/NKX2-5 (Rattus norvegicus). Put plainly: Inhibition of GATA4/NKX2-5 interaction in neonatal rat ventricular cardiomyocytes assessed as decrease in basal mRNA level of BNP at 10 uM after 24 hrs by real-time PCR analysis. In outline: as §3
Data set [17] deals with Transcription factor GATA-4 (Mus musculus) (UniProt Q08369). Put plainly: Inhibition of binding of mouse GATA4 to [32P]-double stranded oligonucleotide expressed in African green monkey COS-1 cells at 50 uM preincubated for 10 mins followed by [32P]-double stranded oligonucleotide addition measured after 20 mins by EMSA method. The data set is classed as cell-based. An outline of the steps: as §4

The target of data set [18] is T2, GATA4/NKX2-5 (Rattus norvegicus). Kind of data set: Inhibition of GATA4/NKX2-5 interaction in neonatal rat ventricular cardiomyocytes assessed as decrease in endothelin-1 induced mRNA level of BNP at 10 uM preincubated for 1 hr followed by endothelin-1 addition measured after 23 hrs by real-time PCR analysis. In outline: as §3
Data set [19] has as its target Vascular endothelial growth factor receptor 2 (Homo sapiens) (UniProt P35968). Put plainly: Inhibition of human VEGFR2 at 30 uM. An outline of the steps: as §2
Data set [20] can be described thus: Drug metabolism in mouse embryonic stem cells assessed as formation of N-[4-(Ethylamino)phenyl]-5-methyl-3-phenylisoxazole-4-carboxamide at 3 to 5 uM measured after 10 days by HPLC/MS method. The conditions noted are these: embryonic stem cell, 240 h. The format is ADME, cell-based. An outline of the steps: as §5
For data set [21], the target named is Mitogen-activated protein kinase 1 (Homo sapiens) (UniProt P28482). Kind of data set: Inhibition of human ERK2 at 30 uM. In outline: as §2
Data set [22] is described as follows: Induction of aggregation of compound at 3 to 30 uM by nephalometric method.

Transcription factor GATA-4 (Mus musculus), sequence (Q08369 whole entry): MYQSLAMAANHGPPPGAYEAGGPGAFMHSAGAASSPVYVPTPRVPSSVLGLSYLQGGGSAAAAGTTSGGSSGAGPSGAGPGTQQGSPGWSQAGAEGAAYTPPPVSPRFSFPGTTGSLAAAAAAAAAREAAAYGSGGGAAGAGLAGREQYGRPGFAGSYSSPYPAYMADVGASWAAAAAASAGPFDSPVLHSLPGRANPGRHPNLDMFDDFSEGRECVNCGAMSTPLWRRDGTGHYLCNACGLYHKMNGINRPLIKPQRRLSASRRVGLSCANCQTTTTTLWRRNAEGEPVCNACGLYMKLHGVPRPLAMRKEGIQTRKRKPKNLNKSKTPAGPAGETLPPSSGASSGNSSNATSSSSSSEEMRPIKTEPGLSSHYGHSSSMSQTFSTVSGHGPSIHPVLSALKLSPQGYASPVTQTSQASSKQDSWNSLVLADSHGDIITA
Homeobox protein Nkx-2.5 (Mus musculus), sequence (P42582 whole entry): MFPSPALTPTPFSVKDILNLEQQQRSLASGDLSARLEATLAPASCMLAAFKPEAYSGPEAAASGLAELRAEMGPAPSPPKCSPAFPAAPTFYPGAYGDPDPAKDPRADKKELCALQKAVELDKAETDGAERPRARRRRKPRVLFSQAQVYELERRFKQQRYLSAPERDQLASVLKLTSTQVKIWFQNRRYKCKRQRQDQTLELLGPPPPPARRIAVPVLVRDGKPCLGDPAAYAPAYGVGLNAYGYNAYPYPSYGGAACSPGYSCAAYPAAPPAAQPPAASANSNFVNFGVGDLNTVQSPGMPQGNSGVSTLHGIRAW
Parathyroid hormone 2 receptor (Homo sapiens), sequence (P49190 whole entry): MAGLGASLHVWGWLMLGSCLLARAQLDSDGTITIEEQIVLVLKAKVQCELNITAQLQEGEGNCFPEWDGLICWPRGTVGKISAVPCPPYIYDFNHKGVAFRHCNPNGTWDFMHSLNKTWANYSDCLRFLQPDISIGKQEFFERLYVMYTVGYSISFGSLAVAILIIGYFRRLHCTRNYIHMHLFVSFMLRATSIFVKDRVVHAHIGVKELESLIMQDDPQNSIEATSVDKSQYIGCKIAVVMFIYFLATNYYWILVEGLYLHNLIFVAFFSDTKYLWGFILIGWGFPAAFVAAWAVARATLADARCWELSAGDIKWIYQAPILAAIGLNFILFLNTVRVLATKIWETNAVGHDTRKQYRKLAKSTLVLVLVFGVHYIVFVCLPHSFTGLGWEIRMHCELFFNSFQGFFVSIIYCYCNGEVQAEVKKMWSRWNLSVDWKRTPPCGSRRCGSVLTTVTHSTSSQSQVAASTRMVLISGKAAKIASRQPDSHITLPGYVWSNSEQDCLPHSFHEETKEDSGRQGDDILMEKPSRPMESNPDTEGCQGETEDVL
Cannabinoid receptor 2 (Homo sapiens), sequence (P34972 whole entry): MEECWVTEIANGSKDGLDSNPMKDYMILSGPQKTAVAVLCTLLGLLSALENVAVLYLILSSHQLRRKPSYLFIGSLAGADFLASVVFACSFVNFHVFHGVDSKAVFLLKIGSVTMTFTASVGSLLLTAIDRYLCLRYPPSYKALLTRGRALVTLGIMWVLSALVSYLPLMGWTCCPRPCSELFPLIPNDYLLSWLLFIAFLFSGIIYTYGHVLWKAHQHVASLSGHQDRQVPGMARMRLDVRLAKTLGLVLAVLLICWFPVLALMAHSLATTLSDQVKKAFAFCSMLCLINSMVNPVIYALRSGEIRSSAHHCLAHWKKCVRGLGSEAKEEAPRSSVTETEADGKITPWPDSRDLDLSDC
GATA4/NKX2-5, sequence (Q08369 whole entry): as the sequence (Q08369 whole entry) above
GATA4/NKX2-5, sequence (P42582 whole entry): as the sequence (P42582 whole entry) above
Glycogen synthase kinase-3 beta (Homo sapiens), sequence (P49841 whole entry, looked up): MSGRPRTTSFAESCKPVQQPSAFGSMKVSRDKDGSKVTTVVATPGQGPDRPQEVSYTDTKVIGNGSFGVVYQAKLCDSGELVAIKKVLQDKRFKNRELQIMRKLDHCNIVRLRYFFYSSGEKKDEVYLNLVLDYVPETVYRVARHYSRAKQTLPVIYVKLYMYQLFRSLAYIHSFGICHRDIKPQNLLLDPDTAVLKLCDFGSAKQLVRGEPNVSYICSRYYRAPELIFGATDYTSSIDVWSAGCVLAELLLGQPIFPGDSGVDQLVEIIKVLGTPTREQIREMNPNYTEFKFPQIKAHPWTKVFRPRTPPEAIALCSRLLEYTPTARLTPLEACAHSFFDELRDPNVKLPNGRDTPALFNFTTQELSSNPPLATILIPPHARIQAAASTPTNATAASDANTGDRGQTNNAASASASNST
Rho-associated protein kinase 1 (Homo sapiens), sequence (Q13464 2-1354 limits assumed): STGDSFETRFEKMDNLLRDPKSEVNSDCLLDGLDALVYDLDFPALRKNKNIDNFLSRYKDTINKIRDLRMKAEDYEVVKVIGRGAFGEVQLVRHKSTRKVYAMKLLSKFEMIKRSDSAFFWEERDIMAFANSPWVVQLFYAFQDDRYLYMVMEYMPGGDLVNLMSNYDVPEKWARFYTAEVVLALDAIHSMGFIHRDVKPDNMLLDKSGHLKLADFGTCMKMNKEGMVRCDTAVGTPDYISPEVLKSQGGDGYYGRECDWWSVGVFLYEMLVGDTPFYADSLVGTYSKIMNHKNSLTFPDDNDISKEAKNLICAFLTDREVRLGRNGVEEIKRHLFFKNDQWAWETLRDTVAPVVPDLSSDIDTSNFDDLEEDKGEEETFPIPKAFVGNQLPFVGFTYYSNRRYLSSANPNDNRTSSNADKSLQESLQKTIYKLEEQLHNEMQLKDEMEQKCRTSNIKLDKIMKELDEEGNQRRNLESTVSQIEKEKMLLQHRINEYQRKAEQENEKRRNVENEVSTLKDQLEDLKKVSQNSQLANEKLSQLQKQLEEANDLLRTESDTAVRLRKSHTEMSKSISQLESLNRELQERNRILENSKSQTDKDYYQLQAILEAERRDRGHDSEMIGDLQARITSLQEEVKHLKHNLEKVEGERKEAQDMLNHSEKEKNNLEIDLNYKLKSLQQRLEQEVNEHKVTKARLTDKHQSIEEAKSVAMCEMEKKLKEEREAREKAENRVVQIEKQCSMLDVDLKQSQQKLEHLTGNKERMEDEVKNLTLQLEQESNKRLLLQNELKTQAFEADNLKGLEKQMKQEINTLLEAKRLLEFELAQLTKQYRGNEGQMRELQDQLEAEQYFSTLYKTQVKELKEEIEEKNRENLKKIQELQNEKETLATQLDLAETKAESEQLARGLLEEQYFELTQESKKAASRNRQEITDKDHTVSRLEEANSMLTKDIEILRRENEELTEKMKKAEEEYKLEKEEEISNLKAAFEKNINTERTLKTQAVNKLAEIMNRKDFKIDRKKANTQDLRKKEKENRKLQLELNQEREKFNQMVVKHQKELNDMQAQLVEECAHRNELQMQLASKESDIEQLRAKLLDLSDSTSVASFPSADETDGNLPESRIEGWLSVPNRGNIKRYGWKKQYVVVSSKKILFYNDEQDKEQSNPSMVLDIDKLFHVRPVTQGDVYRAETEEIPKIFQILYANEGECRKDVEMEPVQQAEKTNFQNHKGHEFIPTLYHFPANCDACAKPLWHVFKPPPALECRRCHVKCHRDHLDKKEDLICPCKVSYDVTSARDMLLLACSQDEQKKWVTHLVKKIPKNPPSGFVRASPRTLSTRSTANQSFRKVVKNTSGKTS
Epidermal growth factor receptor (Homo sapiens), sequence (P00533 whole entry): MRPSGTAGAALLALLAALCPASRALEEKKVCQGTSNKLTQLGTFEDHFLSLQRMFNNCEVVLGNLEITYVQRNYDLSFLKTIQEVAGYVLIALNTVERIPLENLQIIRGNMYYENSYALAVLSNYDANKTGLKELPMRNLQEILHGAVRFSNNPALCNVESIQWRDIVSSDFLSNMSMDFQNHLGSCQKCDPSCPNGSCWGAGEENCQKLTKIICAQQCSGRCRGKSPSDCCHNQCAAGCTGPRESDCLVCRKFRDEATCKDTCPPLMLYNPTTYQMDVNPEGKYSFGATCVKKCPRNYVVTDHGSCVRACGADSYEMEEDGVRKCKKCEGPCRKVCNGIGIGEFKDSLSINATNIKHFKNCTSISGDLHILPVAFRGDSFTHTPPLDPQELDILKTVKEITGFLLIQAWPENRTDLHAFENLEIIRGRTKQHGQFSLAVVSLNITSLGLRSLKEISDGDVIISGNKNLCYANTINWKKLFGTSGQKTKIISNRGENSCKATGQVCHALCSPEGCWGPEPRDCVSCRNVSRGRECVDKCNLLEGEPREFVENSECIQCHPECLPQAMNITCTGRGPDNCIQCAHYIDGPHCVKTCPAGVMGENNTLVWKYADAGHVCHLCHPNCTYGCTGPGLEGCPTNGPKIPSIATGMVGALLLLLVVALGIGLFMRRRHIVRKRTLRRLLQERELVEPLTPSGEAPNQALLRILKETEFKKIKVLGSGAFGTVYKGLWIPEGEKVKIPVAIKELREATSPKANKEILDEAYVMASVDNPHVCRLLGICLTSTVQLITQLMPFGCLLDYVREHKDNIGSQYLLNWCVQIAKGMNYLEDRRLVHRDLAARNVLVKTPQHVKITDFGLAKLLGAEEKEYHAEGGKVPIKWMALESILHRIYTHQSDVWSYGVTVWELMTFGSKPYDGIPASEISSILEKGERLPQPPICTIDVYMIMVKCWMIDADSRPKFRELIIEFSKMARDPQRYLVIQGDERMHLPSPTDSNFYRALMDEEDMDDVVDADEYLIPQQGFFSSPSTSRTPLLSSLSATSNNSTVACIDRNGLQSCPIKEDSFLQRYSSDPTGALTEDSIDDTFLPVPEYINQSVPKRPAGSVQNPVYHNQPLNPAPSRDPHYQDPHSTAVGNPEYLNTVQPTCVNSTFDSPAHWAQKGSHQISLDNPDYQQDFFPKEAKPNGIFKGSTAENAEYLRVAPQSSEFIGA

As to `CCN(CC)c1ccc(NC(=O)c2c(-c3ccccc3)noc2C)cc1`, the inhibition entry in data set [1], in data set [2] and in data set [11] was “Active” throughout. For the same compound, the inhibition result in data set [3], in data set [4], in data set [6], in [15], in data set [17] and in [21] was “inactive” in each case. In addition, the inhibition in data set [5] was 81%; in [7], 32%; in data set [10] it was 91.8%; in [12], “Dose-dependent effect”; in data set [14] it was 54%; in data set [16], 75%. In addition, the inhibition in data set [18] stood at 68%; in [19] it was 64%. Besides, the Drug metabolism result in data set [8] and in [20] was “Metabolite_Detected” each time. The outcome in [9] and in data set [22] was inactive. Further, the IC50 in data set [13] was 3 µM.
